Results published in PMC12079426 (RSC Advances, 2025).
Several values for one entry are separate records, joined by “and”; a condition that tells them apart may be missing. Identical values can stand only once.

Tests used:
Assay type in all cases: in vivo
[1] = system: female Swiss albino mice; experiment: Acute oral toxicity study; details: individual mice; for Body weight Day 0: pre-administration fasting weight
How it was run: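 Female Swiss albino mice (20–23 g) kept at 22 ± 3 °C, 50–65% humidity, 12 h light/dark. OECD 423 stepwise design, three mice per step: 300 mg/kg, then 2000 mg/kg. Test compound was given in distilled water by oral intubation needle. Feed was withheld 3–4 h before and 2 h after dosing. Fasting weight was taken pre-dose, then on days 7 and 14.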

[2] = system: female Swiss albino mice; experiment: Tail Suspension Test; details: percentage decrease in duration of immobility compared to disease control
How it was run: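 Female Swiss albino mice (20–23 g) received standard or test compound 30 min before testing. Each mouse was hung by the tail from a hook in a three-sided chamber, 50 cm above the surface. Total immobility was recorded over a 10-min session and reported as mean ± SEM.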

[3] = system: female Swiss albino mice; experiment: Forced Swim Test; details: percentage decrease in duration of immobility compared to disease control
How it was run: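 Female Swiss albino mice (20–23 g) were dosed 30 min before testing: saline 10 mL/kg (control), fluoxetine 10 mg/kg (standard), or test compound 100 mg/kg. Two 10-min swim sessions ran 24 h apart (pre-test, then test). Water was at 23 ± 1 °C, deep enough that hind legs could not touch bottom, and changed after each trial. Immobility duration reported as mean ± SEM.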

| Structure (SMILES) | Body weight Day 7 ([1]; Step I 300 mg kg^−1 oral) | Body weight Day 14 ([1]; Step I 300 mg kg^−1 oral) | Body weight Day 0 ([1]; Step I 300 mg kg^−1 oral) | Body weight Day 7 ([1]; Step II 2000 mg kg^−1 oral) | Body weight Day 14 ([1]; Step II 2000 mg kg^−1 oral) | Body weight Day 0 ([1]; Step II 2000 mg kg^−1 oral) | DID (%) Tail suspension test [2] | DID (%) Forced swim test [3] |
| --- | --- | --- | --- | --- | --- | --- | --- | --- |
| Cc1nn(-c2ccccc2)c(N2CCCCC2)c1/C=C/C(=O)c1ccc(-n2c3ccccc3c3ccccc32)cc1 [13a, (E)-1-(4-(9H-Carbazol-9-yl)phenyl)-3-(3-methyl-1-phenyl-5-(piperidin-1-yl)-1H-pyrazol-4-yl)prop-2-en-1-one] | 28 g and 26.5 g and 29 g | 32 g and 33 g and 34.5 g | 22.5 g and 21.5 g and 25 g | 29.5 g and 29 g and 30 g | 33 g and 32.5 g and 35 g | 24 g and 23.5 g | 5.74% | 24.92% |
| Cc1nn(-c2ccccc2)c(N2CCOCC2)c1/C=C/C(=O)c1ccc(-n2c3ccccc3c3ccccc32)cc1 [13b, (E)-1-(4-(9H-Carbazol-9-yl)phenyl)-3-(3-methyl-5-morpholino-1-phenyl-1H-pyrazol-4-yl)prop-2-en-1-one] | 26.5 g and 29 g and 29.5 g | 32.5 g and 36 g and 34.5 g | 23.5 g and 24 g | 27.5 g and 30.5 g and 27 g | 32 g and 34.5 g | 23 g and 24.5 g and 21.5 g | 11.30% | 23.47% |
| Cc1nn(-c2ccccc2)c(-n2nnc3ccccc32)c1/C=C/C(=O)c1ccc(-n2c3ccccc3c3ccccc32)cc1 [13c, (E)-3-(5-(1H-Benzo[d][1,2,3]triazol-1-yl)-3-methyl-1-phenyl-1H-pyrazol-4-yl)-1-(4-(9H-carbazol-9-yl)phenyl)prop-2-en-1-one] | 26.5 g | 31 g and 30 g | 22.5 g and 23.5 g and 21.5 g | 28 g and 28.5 g and 29.5 g | 33.5 g and 34.5 g | 22 g and 23.5 g | 34.67% | 35.63% |
| COc1c(/C=C/C(=O)c2ccc(-n3c4ccccc4c4ccccc43)cc2)c(C)nn1-c1ccccc1 [13d, (E)-1-(4-(9H-Carbazol-9-yl)phenyl)-3-(5-methoxy-3-methyl-1-phenyl-1H-pyrazol-4-yl)prop-2-en-1-one] |  |  |  |  |  |  | 8.55% |  |
| Cc1nn(-c2ccccc2)c(N2CCCCC2)c1/C=C/C(=O)c1ccc(-n2ccc3ccccc32)cc1 [14a, (E)-1-(4-(1H-Indol-1-yl)phenyl)-3-(3-methyl-1-phenyl-5-(piperidin-1-yl)-1H-pyrazol-4-yl)prop-2-en-1-one] |  |  |  |  |  |  | 2.58% | 16.61% |
| Cc1nn(-c2ccccc2)c(N2CCOCC2)c1/C=C/C(=O)c1ccc(-n2ccc3ccccc32)cc1 [14b, (E)-1-(4-(1H-Indol-1-yl)phenyl)-3-(3-methyl-5-morpholino-1-phenyl-1H-pyrazol-4-yl)prop-2-en-1-one] |  |  |  |  |  |  | 1.92% | 2.22% |
| Cc1nn(-c2ccccc2)c(-n2nnc3ccccc32)c1/C=C/C(=O)c1ccc(-n2ccc3ccccc32)cc1 [14c, (E)-3-(5-(1H-Benzo[d][1,2,3]triazol-1-yl)-3-methyl-1-phenyl-1H-pyrazol-4-yl)-1-(4-(1H-indol-1-yl)phenyl)prop-2-en-1-one] |  |  |  |  |  |  | 9.60% | 17.90% |
| COc1c(/C=C/C(=O)c2ccc(-n3ccc4ccccc43)cc2)c(C)nn1-c1ccccc1 [14d, (E)-1-(4-(1H-Indol-1-yl)phenyl)-3-(5-methoxy-3-methyl-1-phenyl-1H-pyrazol-4-yl)prop-2-en-1-one] |  |  |  |  |  |  | 5.57% | 13.62% |
| Cc1nn(-c2ccccc2)c(N2CCCCC2)c1/C=C/C(=O)c1ccc(-n2cccc2)cc1 [15a, (E)-1-(4-(1H-Pyrrol-1-yl)phenyl)-3-(3-methyl-1-phenyl-5-(piperidin-1-yl)-1H-pyrazol-4-yl)prop-2-en-1-one] |  |  |  |  |  |  | 4.50% | 6.55% |
| Cc1nn(-c2ccccc2)c(N2CCOCC2)c1/C=C/C(=O)c1ccc(-n2cccc2)cc1 [15b, (E)-1-(4-(1H-Pyrrol-1-yl)phenyl)-3-(3-methyl-5-morpholino-1-phenyl-1H-pyrazol-4-yl)prop-2-en-1-one] |  |  |  |  |  |  | 5.74% | 11.56% |
| Cc1nn(-c2ccccc2)c(-n2nnc3ccccc32)c1/C=C/C(=O)c1ccc(-n2cccc2)cc1 [15c, (E)-3-(5-(1H-Benzo[d][1,2,3]triazol-1-yl)-3-methyl-1-phenyl-1H-pyrazol-4-yl)-1-(4-(1H-pyrrol-1-yl)phenyl)prop-2-en-1-one] |  |  |  |  |  |  | 14.60% | 22.99% |
| COc1c(/C=C/C(=O)c2ccc(-n3cccc3)cc2)c(C)nn1-c1ccccc1 [15d, (E)-1-(4-(1H-Pyrrol-1-yl)phenyl)-3-(5-methoxy-3-methyl-1-phenyl-1H-pyrazol-4-yl)prop-2-en-1-one] |  |  |  |  |  |  | 16.24% | 22.53% |
| CNCCC(Oc1ccc(C(F)(F)F)cc1)c1ccccc1 (stereo not shown) [Fluoxetine, reference compound] |  |  |  |  |  |  | 59.67% | 56.17% |
